Source: PubChem BioAssay AID2527 (Broad Institute, 2010)
Calls of active or inactive are those of the source.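 How the source made its calls: active means at 30 µM dose, two-repeat average suppression of induced P-selectin signal exceeds 50%; inactive means average suppression 50% or lower.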

Tested on: platelets, A23187-induced P-selectin, flow cytometry
Assay: calcium ionophore platelet activation inhibition – cell-based, fluorescence, flow cytometry, platelets, selectivity assay, confirmation (AID 2527)
Conditions: at 30 µM; hits give high values
Procedure, shortened: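 assay system = stimulated platelets | also added = 10 µM A23187 | dosing = single compound dose of 30 µM | times = 20 min compound, 15 min A23187, 20 min stain | technique = flow cytometry, PE anti-P-selectin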

| SMILES | inhibition |
| --- | --- |
| O=C(Nc1cccc(NC(=O)c2ccccc2Cl)c1)c1ccco1 | 5.95% (inactive) |
| CCCC(=O)Nc1cccc(NC(=O)c2ccccc2Br)c1 | 3.45% (inactive) |
